In brackets after ≈: the same amount, converted by molar mass. Activity calls are given as the source filed them. The rule behind the calls is not given here.

The values that follow come from ChEMBL document CHEMBL1949651, “Hamamelitannin from witch hazel (Hamamelis virginiana) displays specific cytotoxic activity against colon cancer cells” (J Nat Prod, 2012).

For assay [1], the system named is HT-29. As to the kind of experiment: Induction of H2O2 production in human HT-29 cells at 100 ug/ml after 72 hrs by ferrous oxidation xylenol orange assay. The format is functional, cell-based.
The test system of assay [2] is HT-29. As to the kind of experiment: Induction of H2O2 production in human HT-29 cells at 100 ug/ml after 72 hrs by ferrous oxidation xylenol orange assay in presence of catalase. The format is functional, cell-based.
For assay [3], the system named is Radical scavenging activity. As to the kind of experiment: Antioxidant activity against DPPH assessed per micromol of radical after 30 mins by UV spectrophotometry. The format is functional. Put shortly: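 DPPH radical in solution; 30 min at room temperature in the dark, absorbance at 517 nm. Percentage absorbance loss [(1 − A/A0) × 100] plotted against sample amount over initial DPPH concentration; three independent determinations per point.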
Background: DPPH is a stable violet radical that fades when it is reduced.

In assay [4] the test system is HT-29. The experiment in a line: Antiproliferative activity against human HT-29 cells after 72 hrs by MTT assay. The conditions noted are these: HT-29, 72 h. The format is functional, cell-based. Put shortly: (§1)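 HT29 (ATCC HTB-38) in DMEM with 10% heat-inactivated FCS, 0.1% streptomycin/penicillin; 3 × 10^3 cells/well, 24 h at 37 °C, then graded concentrations in fresh medium for 72 h, optionally with bovine liver catalase (100 U/mL). MTT (1 mg/mL in PBS) 1 h, formazan dissolved in DMSO, absorbance 550 nm; IC50 from dose–viability curves; three independent experiments.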
On the technique in general: Tetrazolium assays rely on reduction of a dye to a coloured formazan, in cell work by metabolically active cells.

Assay [5] deals with HT-29. As to the kind of experiment: Induction of apoptosis in human HT-29 cells assessed as necrotic cells at IC50 after 72 hrs by annexin V/propidium iodide-based flow cytometry. The format is functional. Put shortly: (§2)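 HT29 seeded, treated 72 h and harvested as for cell cycle; staurosporine 1 μM as control. Annexin+/PI− early apoptotic; annexin+/PI+ and annexin−/PI+ late apoptotic/necrotic; three separate experiments.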
On the technique in general: In flow cytometry, cells or beads pass a laser one at a time.

Assay [6] is described as follows: Antiproliferative activity against human NCM460 cells after 72 hrs by MTT assay. The format is cell-based. The conditions noted are these: NCM460, 72 h. The method in brief: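 NCM460 normal colon mucosa epithelial cells in M3Base with 10% heat-inactivated FCS plus 2.5 mM D-glucose (5 mM final); 1 × 10^4 cells/well, 24 h at 37 °C, graded concentrations for 72 h. MTT 1 h, DMSO-dissolved formazan read at 550 nm; IC50 from dose–viability curves; three independent experiments.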

Assay [7] can be described thus: Antioxidant activity against HNTTM assessed per micromol of radical after 7 hrs by UV spectrophotometry. The format is functional. The method in brief: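 Polyphenols (2–62 μM, fresh) mixed 1:1 by volume with HNTTM (120 μM) in deoxygenated CHCl3–MeOH (2:1); 7 h at room temperature in the dark, absorbance at 384 nm. Percentage absorbance loss plotted against sample over initial radical micromoles; dose–response curve per sample, EC50 and ARP reported; three independent determinations.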

In assay [8] the test system is HT-29. As to the kind of experiment: Antiproliferative activity against human HT-29 cells after 72 hrs by MTT assay in presence of H2O2 scavenger catalase. The format is functional, cell-based. Conditions: HT-29, 72 h. Put shortly: as §1
The test system of assay [9] is HT-29. The experiment in a line: Cell cycle arrest in human HT-29 cells assessed as accumulation at S phase at IC50 after 72 hrs by propidium iodide staining based flow cytometry. The format is functional. Put shortly:
(§3)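 HT29 seeded 87 × 10^3 cells/well, 24 h at 37 °C, treated 72 h; hydroxyurea 1 mM as standard. Trypsinized cells stained in Tris-buffered saline with 50 μg/mL PI, 10 μg/mL DNase-free RNase, 0.1% Igepal CA-630, 1 h at 4 °C dark; flow cytometry at 488 nm; normalized G1/S/G2 percentages, three separate experiments.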

A short description of assay [10]: Antioxidant activity against TNPTM assessed per micromol of radical after 48 hrs by UV spectrophotometry. The format is functional. Put shortly: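 As for HNTTM but with TNPTM radical, sample range 10–120 μM, 48 h incubation, absorbance at 378 nm; percentage absorbance loss versus sample over initial radical micromoles, dose–response curve, EC50 and ARP; three independent determinations.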

Assay [11] deals with HT-29. The experiment in a line: Induction of apoptosis in human HT-29 cells assessed as apoptotic cells at IC50 after 72 hrs by annexin V/propidium iodide-based flow cytometry. The format is functional. Put shortly: as §2
Assay [12] relates to HT-29. As to the kind of experiment: Cell cycle arrest in human HT-29 cells assessed as reduction of cells at G1 phase at IC50 after 72 hrs by propidium iodide staining based flow cytometry. The format is functional. Put shortly: as §3
The test system of assay [13] is HT-29. As to the kind of experiment: Cell cycle arrest in human HT-29 cells assessed as reduction of cells at G2 phase at IC50 after 72 hrs by propidium iodide staining based flow cytometry. The format is functional. The method in brief:
as §3

Turning to `O=C(O[C@@H]1Cc2c(O)cc(O)cc2O[C@@H]1c1cc(O)c(O)c(O)c1)c1cc(O)c(O)c(O)c1`, the Activity result in the assay on HT-29 [1] is “Dose-dependent effect”. The result in the assay on HT-29 [2] was inactive.
For the compound `O=C(OC[C@H]1OC(O)[C@@](O)(COC(=O)c2cc(O)c(O)c(O)c2)[C@@H]1O)c1cc(O)c(O)c(O)c1` (stereo partly specified) [HAMAMELITANNIN], the values for the EC50 in assay [3], in assay [7] and in assay [10] were 27.8 µg/µmol, 71.2 µg/µmol and 116 µg/µmol, respectively. Further, the Activity entry was “Dose-dependent effect” with HT-29 [1], 14% in the assay on HT-29 [5], 16% with HT-29 [9] and 26% in the assay with HT-29 [11]. The IC50 in the assay with HT-29 [4] was 20 µg/mL (≈ 41.3 µM); in [6], greater than 100 µg/mL; with HT-29 [8], 13 µg/mL. Moreover, the outcome in the assay with HT-29 [2] was inactive.
As to `O=C(OC[C@H]1O[C@@H](OC(=O)c2cc(O)c(O)c(O)c2)[C@H](OC(=O)c2cc(O)c(O)c(O)c2)[C@@H](OC(=O)c2cc(O)c(O)c(O)c2)[C@@H]1OC(=O)c1cc(O)c(O)c(O)c1)c1cc(O)c(O)c(O)c1` [PENTAGALLOYL GLUCOSE], the EC50 in assay [3] is 23.8 µg/µmol; in assay [7], 54.8 µg/µmol; in [10] it was 2400 µg/µmol. The Activity result was “Dose-dependent effect” in the assay on HT-29 [1], 5% in the assay with HT-29 [5], 8% in the assay with HT-29 [9] and 11% with HT-29 [11]. For the same compound, the IC50 in the assay with HT-29 [4] was 28 µg/mL (≈ 29.8 µM); in [6] it was 23 µg/mL (≈ 24.5 µM); in the assay on HT-29 [8] it was 34 µg/mL. Further, the result in the assay with HT-29 [12] and in the assay with HT-29 [13] was Active. For the same compound, the result with HT-29 [2] was inactive.

What is called IC50 is the concentration that gives 50% inhibition.
